Screening data deposited in PubChem BioAssay by several laboratories.
LEDGF integ inh – blocks HIV-1 LEDGF/p75-dependent DNA integration; TR-FRET IN-LEDGF/p75 DNA integration, Eu/Cy5; inhibition, % at 3.7 µM; actives 0.64% (n = 370,000);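 active = inhibition above the screen-wide mean plus 3 SD, cut at about 13% in these data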;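 note: signal is the Cy5 over europium emission ratio at 671 and 618 nm; 0% = plate median of compound wells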
UCH37 inh – blocks the human deubiquitinase UCH37. actives 0.33% (n = 330,000). purified proteasome/UCH37, Ub-AMC cleavage fluorescence. inhibition, % (no concentration beside the values). Q9Y5K5;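 active = mean inhibition over replicate wells above about 20%, limit read from the data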;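 note: 0% = compound-free wells with enzyme and 100% = wells lacking proteasome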
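Material: human UCH37 enzyme supplied as purified proteasome complex / Amount: 0.15 nM proteasome as dispensed / Buffer or medium: pH 7.4 Tris-HCl (50 mM) with ovalbumin, ATP-MgCl2, DTT / Times: preincubation 30 min, reaction 25 min, room temperature / Technique: AMC fluorescence from Ub-AMC cleavage, excitation 355 nm, emission 460 nm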
TDP2 absorb – TDP2 (human) inhibition, absorbance primary screen. actives 0.34% (n = 370,000). O95551. AID 720702. recombinant TDP2, T5PNP hydrolysis, p-nitrophenol absorbance 415 nm. inhibition, % at 12.8 µM;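 active = inhibition above the mean of all tested compounds plus 3 SD, set per campaign, cut at about 25% in these data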;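 note: 0% = DMSO with enzyme and 100% = buffer with substrate but no TDP2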
Target sequence (O95551 whole entry, looked up): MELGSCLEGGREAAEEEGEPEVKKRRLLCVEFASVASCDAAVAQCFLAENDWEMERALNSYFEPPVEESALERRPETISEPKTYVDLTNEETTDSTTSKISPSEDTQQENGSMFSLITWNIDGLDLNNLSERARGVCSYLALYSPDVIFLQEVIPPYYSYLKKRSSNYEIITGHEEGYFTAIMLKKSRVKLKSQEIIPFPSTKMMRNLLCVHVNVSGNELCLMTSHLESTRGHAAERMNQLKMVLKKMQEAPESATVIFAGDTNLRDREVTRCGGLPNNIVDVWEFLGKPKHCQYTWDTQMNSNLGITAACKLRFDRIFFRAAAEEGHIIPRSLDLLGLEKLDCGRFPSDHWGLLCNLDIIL
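System – recombinant human TDP2 · Amount – 120 nM TDP2 per well · Buffer or medium – Mg2+-containing Tris-HCl buffer, pH 7.5 · Reagent – T5PNP substrate, 5 mM · Dosing – 12.8 µM single point, 1% DMSO · Incubation – 2 h at 37 °C · Measured by – epi absorbance · Read-out basis – percent inhibition · Benchmarks – high control without enzyme, low control DMSO plus TDP2 · Repeats – singlicate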
NSD2 HMT inh – NSD2 (human) methyltransferase inhibition; NSD2 peptide methylation, AlphaScreen, 120 min; actives 0.54% (n = 310,000); AID 743445; O96028; inhibition, % at 12.5 µM; in the data active = inhibition above about 50%
CASP6 VEID inh – inhibitors of human caspase-6. purified caspase-6, Z-VEID-R110 cleavage fluorescence. actives 0.53% (n = 350,000). P55212. inhibition, % at 12.5 µM;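 active = mean inhibition across replicates at least about 35%, with every replicate also reaching that limit, limit read from the data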;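 note: 0% = median of neutral control wells and 100% = no fluorescence left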
Target sequence (P55212 24-179 limits assumed): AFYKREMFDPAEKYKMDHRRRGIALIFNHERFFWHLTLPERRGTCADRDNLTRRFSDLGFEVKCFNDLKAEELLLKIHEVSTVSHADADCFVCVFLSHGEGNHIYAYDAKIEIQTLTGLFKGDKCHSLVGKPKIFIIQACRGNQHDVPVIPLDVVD
Target sequence (P55212 194-293 limits assumed): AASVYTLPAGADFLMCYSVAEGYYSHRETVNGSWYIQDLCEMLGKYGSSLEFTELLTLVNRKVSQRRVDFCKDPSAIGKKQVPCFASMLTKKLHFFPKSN
* hit, by the source's call; x = no result shown. Sampled rows, rich in hits. Any-hit rate of the full collection: about 1.3%.

SMILES	LEDGF integ inh	UCH37 inh	TDP2 absorb	NSD2 HMT inh	CASP6 VEID inh
COc1ccc(C(C)=NNc2ncc(Cl)cc2Cl)c(O)c1	x	-14	x	x	x
COc1cc(C=NNC(=O)c2cccnc2)ccc1OCC(=O)Nc1ccc(C)cc1	x	-9	x	x	x
COc1cc(CNC(C)c2ccccc2)c(Br)cc1OCC(N)=O (configuration not stated)	2	3	5	0	80*
CCCn1c(=O)c2sccc2n2c(CCCC(=O)NCc3ccco3)nnc12	6	4	11	17	58*
N#CCN1C(=S)N=C(Nc2cccc(Cl)c2)C12CCCCC2	-4	3	-5	x	x
CCNC(=O)C1CC(=O)N(c2ccc(OCC)cc2)C1 (configuration not stated)	1	-3	12	10	x
CCOC(=O)C1=C(COC(=O)/C=C/c2ccco2)NC(=O)NC1C (configuration not stated)	11	3	-12	10	61*
O=C(NN=Cc1ccc(OCc2ccccc2)cc1)c1ccc(O)cc1	x	6	x	x	x
CN1C(=O)C(=NOC(=O)c2ccccc2Br)c2ccccc21	x	1	x	x	x
CC(=NNc1cccc([N+](=O)[O-])c1)c1cc(F)ccc1O	x	7	x	x	x
O=c1c2c(-c3cccs3)csc2ncn1N=Cc1ccccn1	x	4	x	x	x
CCN(C(=O)C(C)N1C(=O)/C(=C/c2ccco2)SC1=S)C1CCS(=O)(=O)C1 (configuration not stated)	49*	x	1	26	50*
Cc1ccc(C(=O)NN=C/C=C/c2ccccc2)o1	x	21*	x	x	x
Nc1cccc([N+](=O)[O-])c1	-3	3	-9	1	-1
Cc1ccc(-n2nnnc2SCC(=O)NC2CC2)cc1C	-1	2	10	x	57*
CC(C)(C)NC(=O)NC(=O)COC(=O)COc1ccc2c(c1)CCC2	-3	20*	1	1	x
CC(=NNc1cccc(Cl)c1)c1ccncc1	x	5	x	x	x
CCOC(=O)c1cc(-c2ccc(N3CCOCC3)cc2)nn1-c1ccccc1C(=O)O	0	x	-1	x	40*
COc1ccc(C=NNC(=O)c2nn(-c3ccc(Cl)cc3)c(=O)c3c(N)scc23)cc1	x	11	x	x	x
C[n+]1cccc(C=NNC(=O)CC23CC4CC(CC(C4)C2)C3)c1	x	3	x	x	x
O=C(O)c1ccc(N=Nc2c(O)[nH]c3cc(Cl)ccc23)cc1	0	x	-12	4	38*
CN(C)CCCNC(=O)CCc1nc2ccccc2c(=O)[nH]1	-2	20*	4	0	x
c1ccc(N2CCOCCOCCOCCOCCOCC2)cc1	1	1	9	1	0
Cc1nnc(N2C(=O)c3oc4ccccc4c(=O)c3C2c2ccco2)s1 (configuration not stated)	0	2	9	x	38*
CC(=Cc1ccccc1)C=C1SC(=S)N(CCCC(=O)Nc2ccc(C(=O)O)cc2)C1=O	-3	x	8	x	41*
SMILES	LEDGF integ inh	UCH37 inh	TDP2 absorb	NSD2 HMT inh	CASP6 VEID inh
COc1cc([N+](=O)[O-])cc(C=NNC(=O)c2ccc(NC(=O)c3ccc(C)cc3)cc2)c1O	x	4	x	x	x
CC(=NNC(=O)c1c(Cl)c(C)nn1C)c1ccc(NC(=O)COc2ccc(Cl)cc2C)cc1	x	1	x	x	x
CC(C)(C)NC(=O)CCN(N=Cc1ccccc1O)C1=NS(=O)(=O)c2ccccc21	x	-15	x	x	x
Nc1cccc2cc(S(=O)(=O)O)ccc12	39*	-120	27*	129*	64*
COc1cc(C=NNS(=O)(=O)c2ccccc2)cc(OC)c1OC	x	1	x	x	x
CC1Oc2ccc(C#N)cc2N(Cc2ccc(F)cc2)C1=O (configuration not stated)	x	x	x	3	x
CC(=O)Nc1c(O)nc(SCC(=O)Nc2nnc(SCc3ccccc3)s2)[nH]c1=O	5	5	0	x	80*
C[n+]1cc(C(=O)N2CCCCC2)ccc1/C=C/c1c[nH]c2ccccc12	0	24*	-10	6	-11
Cc1ccc(CNC(=O)Cc2csc(Nc3nc(=S)[nH]c4ccccc34)n2)cc1	-1	-41	-3	0	41*
COc1ccc(CCN2CC(C(=O)NCCc3ccc(C)cc3)CC2=O)cc1OC (configuration not stated)	3	3	3	1	48*
CCOC(=O)/C(=C/C1=CC(=C/N(C)C)/C(=O)O1)C(C)=O	-1	22*	-2	0	2
Cc1cc(C=NNC(=O)CC2(C)OCCO2)c(C)n1-c1cc(Cl)cc(Cl)c1	x	3	x	x	x
Cc1ccc2nc(C)cc(NN=Cc3cccc(O)c3)c2c1	x	-49	x	x	x
Oc1ccc(/C=N\Nc2cc(N3CCOCC3)nc(N3CCOCC3)n2)c(O)c1	3	x	-10	153*	7
O=C(Nc1cccc(Cl)c1)c1cccc(N2C(=O)C3CC=CCC3C2=O)c1 (configuration not stated)	-2	-1	-17	21	35*
CCOc1ccc(NC(=O)CN(C)C(=O)c2cc(-c3ccncc3)nc3ccccc23)cc1OCC	-1	1	-17	2	1
O=[N+]([O-])c1cc(/C=N/Nc2nc3ccccc3[nH]2)c(O)cc1O	-3	x	3	17	61*
CCN1C(=O)/C(=C\c2ccc(-c3cccc(C(=O)OC)c3)o2)SC1=Nc1ccc(C(=O)O)cc1	1	x	-5	-3	-3
Cc1occc1C(=O)NCc1ccco1	-3	3	-7	11	41*
O=C1/C(=C\c2ccco2)CCC/C1=C\c1ccco1	71*	-2	1	22	74*
Nc1c(Cl)ncnc1NN=Cc1ccnc2ccccc12	x	8	x	x	x
ON=C(CCc1ccccc1)C1(O)CCCCC1	x	-1	x	x	x
O=C(COC(=O)c1ccc([N+](=O)[O-])o1)Nc1ccc(F)cc1	0	14	-5	0	55*
COC(=O)C[C@H]1CC[C@@H]2[C@H](COc3ccc(NC(=O)c4cnccn4)cc3C(=O)N2C)O1	1	x	-10	x	57*
COc1cc(C=NNC(=O)c2ccccn2)ccc1OC(=O)c1cccs1	x	2	x	x	x
COc1cccc(C=NNC(=O)c2cc3cc([N+](=O)[O-])ccc3s2)c1O	x	24*	x	x	x
O=c1ccc2cc3c([nH]c4ccc(Br)cc43)oc-2c1O	66*	15	3	x	x
CC1(C)OC(=O)C(=Cc2ccc(-c3ccc(S(N)(=O)=O)cc3)o2)C(=O)O1	3	5	2	37	53*
